Laboratory results published in ChEMBL document CHEMBL1629504, “Synthesis, antitrichinnellosis and antiprotozoal activity of some novel thieno[2,3-d]pyrimidin-4(3H)-ones containing benzimidazole ring” (2010).
Activity calls are given as the source filed them. The rule behind the calls is not given here.

What was measured:
[1] = test system: Trichinella spiralis; assay: Antitrichinellosis activity against Trichinella spiralis assessed as parasites viability at 5 ug/ml after 24 hrs by stereomicroscopy; assay type: functional
How it was run: (§1)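 Encapsulated larvae, 100 per 1 ml physiological solution (Campbell's method), exposed to compound dissolved in DMSO at 5 µg/ml; incubated in a humid thermostatted chamber at 37 °C. Larval vitality checked by stereomicroscopy at 24 and 48 h.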

[2] = test system: Trichinella spiralis; assay: Antitrichinellosis activity against Trichinella spiralis assessed as parasites viability at 5 ug/ml after 48 hrs by stereomicroscopy; assay type: functional; how it was run: as §1
[3] = test system: Paramecium caudatum; assay: Antiprotozoal activity against Paramecium caudatum assessed as parasites viability at 1 ug/ml after 15-20 mins by stereomicroscopy; assay type: functional
How it was run: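 Paramecia from dry-hay maceration culture; 2–3 drops of culture added to a drop of compound in DMSO (1 µg/ml) in a Petri dish. Motility and cell integrity followed stereomicroscopically over minutes after addition.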

[4] = test system: Giardia muris; assay: Antiprotozoal activity against Giardia muris infected in white mouse assessed as presence of cysts in mouse faeces at 0.5 ug/ml, po after 5 days by microscopy; assay type: functional, organism-based; conditions: Feces
How it was run: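 Infected white mice (five per group) dosed p.o. once daily by thin metal oesophageal probe, 0.5 µg/ml pro die as 0.5 ml DMSO solution, for 5 days; untreated and DMSO-only control groups. After the course, faeces stained with Lugol's solution and examined microscopically for cysts.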

| Structure (SMILES) | Efficacy [1] | Efficacy [2] | Activity [3] | Activity [4] |
| --- | --- | --- | --- | --- |
| CCCSc1ccc2[nH]c(NC(=O)OC)nc2c1 [ALBENDAZOLE] | 10.6% | 14.8% |  |  |
| CCOC(=O)c1sc2nc(CCSc3nc4cc([N+](=O)[O-])ccc4[nH]3)[nH]c(=O)c2c1C | 50% | 80.05% | Active | Active |
| O=c1[nH]c(CCSc2nc3ccccc3n2[N+](=O)[O-])nc2sc3c(c12)CCCC3 | 90.1% | 90.1% | Active | Active |
| CCOC(=O)c1sc2nc(CCSc3nc4ccccc4n3CC)[nH]c(=O)c2c1C | 39.07% | 59.75% | Active | Active |
| CCCn1c(SCCc2nc3sc4c(c3c(=O)[nH]2)CCCC4)nc2ccccc21 | 84.8% | 90.05% | Active | Active |
| Cn1c(SCCc2nc3sc4c(c3c(=O)[nH]2)CCCC4)nc2ccccc21 | 40.05% | 89.9% | Active | Active |
| CCOC(=O)c1sc2nc(CCn3cnc4ccccc43)[nH]c(=O)c2c1C | 79.8% | 85.3% | Active | Active |
| O=c1[nH]c(CCn2cnc3cc([N+](=O)[O-])ccc32)nc2sc3c(c12)CCCC3 | 95.05% | 95.05% | Active | Active |
| CCOC(=O)c1sc2nc(CCSc3nc4cc(Cl)ccc4[nH]3)[nH]c(=O)c2c1C | 0% | 5.09% | Active | Active |
